Reference: ChEMBL document CHEMBL1144923, “Restricted conformation analogues of an anthelmintic cyclodepsipeptide” (2003)

Experiments:
Assay type in all cases: functional
Meriones unguiculatus [1] = experiment: Percent reduction of Haemonchus contortus in immunosuppressed jird (Meriones unguiculatus) when CDP administered 0.11 mg/jird orally
Outline: (§1)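 Jirds were immunosuppressed via medicated food; 5 days later each got ~1000 exsheathed infective H. contortus larvae (pre-incubated 1 h in Earle's balanced salt solution) per os. The strain was maintained in sheep. Jirds were randomized by cage (3/group) on day 10 post-inoculation. Compound was suspended in 17% DMSO/83% carboxymethylcellulose and given orally in 0.2 mL, with vehicle-only controls. Worms were recovered after 5 h incubation at 37 °C, fixed in formaldehyde and counted under a dissecting microscope. Percent clearance = (mean control − mean treated)/mean control × 100.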

Meriones unguiculatus [2] = experiment: Percent reduction of Haemonchus contortus in immunosuppressed jird (Meriones unguiculatus) when CDP administered 0.33 mg/jird orally; outline: as §1
Meriones unguiculatus [3] = experiment: Percent reduction of Haemonchus contortus in immunosuppressed jird (Meriones unguiculatus) when CDP administered 3 mg/jird orally; outline: as §1
Meriones unguiculatus [4] = experiment: Percent reduction of Haemonchus contortus in immunosuppressed jird (Meriones unguiculatus) when CDP administered 1 mg/jird orally; outline: as §1
Meriones unguiculatus [5] = experiment: Percent reduction of Haemonchus contortus in immunosuppressed jird (Meriones unguiculatus) when CDP administered 2.75 mg/jird orally; outline: as §1
Meriones unguiculatus [6] = experiment: Percent reduction of Haemonchus contortus in immunosuppressed jird (Meriones unguiculatus) when CDP administered 5.75 mg/jird orally; outline: as §1

With `CC(C)C[C@H]1C(=O)O[C@H](Cc2ccccc2)C(=O)N(C)[C@@H](CC(C)C)C(=O)O[C@H](C)C(=O)N(C)[C@@H](CC(C)C)C(=O)O[C@H](Cc2ccccc2)C(=O)N(C)[C@@H](CC(C)C)C(=O)O[C@H](C)C(=O)N1C` as the molecule, how does the Reduction (Meriones unguiculatus [1]) read?
The Reduction was 100%.

With `CC(C)C[C@H]1C(=O)O[C@H](Cc2ccccc2)C(=O)N(C)[C@@H](CC(C)C)C(=O)OC2CCCN(C2=O)[C@@H](CC(C)C)C(=O)O[C@H](Cc2ccccc2)C(=O)N(C)[C@@H](CC(C)C)C(=O)O[C@H](C)C(=O)N1C` (stereo partly specified) as the molecule, how does the Reduction (Meriones unguiculatus [2]) read?
Its Reduction is 75%.

What about the Reduction (Meriones unguiculatus [3]) of the same molecule?
Its Reduction is 99%.

What about the Reduction (Meriones unguiculatus [4]) of the same molecule?
Its Reduction is 89%.

And the Reduction (Meriones unguiculatus [1])?
The Reduction was 36%.

How did the Reduction (Meriones unguiculatus [5]) turn out when `CC(C)C[C@H]1C(=O)O[C@H](Cc2ccccc2)C(=O)N(C)[C@@H](CC(C)C)C(=O)O[C@@H]2CCN(C2=O)[C@@H](CC(C)C)C(=O)O[C@H](Cc2ccccc2)C(=O)N(C)[C@@H](CC(C)C)C(=O)O[C@H](C)C(=O)N1C` was run?
Its Reduction is 69%.

What about the Reduction (Meriones unguiculatus [6]) of the same molecule?
Its Reduction is 89%.

Which Reduction (Meriones unguiculatus [2]) does the source give for `CC(C)C[C@H]1C(=O)O[C@H](Cc2ccccc2)C(=O)N(C)[C@@H](CC(C)C)C(=O)OC2CCCCN(C2=O)[C@@H](CC(C)C)C(=O)O[C@H](Cc2ccccc2)C(=O)N(C)[C@@H](CC(C)C)C(=O)O[C@H](C)C(=O)N1C` (stereo partly specified) here?
The Reduction was 99%.

And the Reduction (Meriones unguiculatus [3])?
The Reduction was 100%.

What about the Reduction (Meriones unguiculatus [4]) of the same molecule?
Its Reduction is 100%.

What about the Reduction (Meriones unguiculatus [1]) of the same molecule?
The Reduction was 91%.
